Assay results pooled from the literature.
Lines come from different studies, so protocols differ.

| Structure (SMILES) | target or system | test | system | conditions | quantity | value |
| --- | --- | --- | --- | --- | --- | --- |
| O=[N+]([O-])NC(=S)NN=Cc1ccc(Br)cc1 | Leishmania tropica | parasite growth, MTT |  | 72 h, promastigote | IC50 | 1240 µM |
| COc1cnc(OC)n2nc(NS(=O)(=O)c3c(OCC(F)F)cccc3C(F)(F)F)nc12 | L02 | cell growth or viability, CCK-8 |  | 100 µM, 72 h | inhibition | 1.54% |
| Cc1ccc(C=NNC(=S)N[N+](=O)[O-])cc1 | Leishmania tropica | parasite growth | J774.A1 | 72 h, intracellular, amastigote | IC50 | 331 µM |
| CC1=NN(c2ccc(C)c(C)c2)C(=O)/C1=N\Nc1cccc(-c2cccc(C(=O)O)c2)c1O | Severe acute respiratory syndrome coronavirus 2 | viral replication, inhibitor | Calu-3 | replicon | IC50 | 4.55 µM |
| COc1ncc(-c2cn([C@@H]3O[C@](F)(CO)[C@@H](O)[C@H]3O)cn2)c(OC)n1 | Severe acute respiratory syndrome coronavirus 2 | viral replication, inhibitor | A549-ACE2 | 24 h | IC50 | > 100 µM |
| CCOC(=O)C1=C(CN2CCOCC2)NC(c2nccs2)=NC1c1ccc(F)cc1Br (centres unmarked) | Hepatitis B virus | viral replication, inhibitor, qPCR | HepDES19 | 72 h | EC50 | 0.04 µM |
| Cc1c(O)cccc1C(=O)N[C@@H](CSc1ccccc1)[C@H](O)CN1C[C@H]2CCCC[C@H]2C[C@H]1C(=O)NC(C)(C)C | Severe acute respiratory syndrome coronavirus 2 | viral replication, inhibitor | Calu-3 | replicon | IC50 | 4.05 µM |
| COc1ncncc1-c1cn([C@@H]2O[C@](F)(CO[P@@](=O)(N[C@@H](C)C(=O)OC(C)C)Oc3ccccc3)[C@@H](O)[C@H]2O)cn1 | Severe acute respiratory syndrome coronavirus 2 | viral replication, inhibitor | A549-ACE2 | 24 h | IC50 | > 100 µM |
| Cc1ccc(NC(=O)C2(c3ccc4c(c3)OC(F)(F)O4)CC2)nc1-c1cccc(C(=O)O)c1 | Severe acute respiratory syndrome coronavirus 2 | viral replication, inhibitor | Calu-3 | replicon | IC50 | 0.458 µM |
| COc1ccc(C=NNC(=S)N[N+](=O)[O-])cc1OC | Leishmania tropica | parasite growth, MTT |  | 72 h, promastigote | IC50 | 865 µM |
| COc1nc(N)ncc1-c1cn([C@@H]2O[C@](F)(CO[P@@](=O)(N[C@@H](C)C(=O)OC(C)C)Oc3ccccc3)[C@@H](OC(=O)C(C)C)[C@H]2OC(=O)C(C)C)cn1 | Severe acute respiratory syndrome coronavirus 2 | viral replication, inhibitor | A549-ACE2 | 24 h | IC50 | 12.5 µM |
| N.N.[Cl][Pt][Cl] | NALM-6 | cell growth or viability, ATP luminescence |  | 72 h | IC50 | 1.05 µM |
| COc1ncncc1-c1cn([C@@H]2O[C@](F)(CO[P@@](=O)(N[C@@H](C)C(=O)OC(C)C)Oc3ccccc3)[C@@H](OC(=O)C(C)C)[C@H]2OC(=O)C(C)C)cn1 | Severe acute respiratory syndrome coronavirus 2 | viral replication, inhibitor | A549-ACE2 | 24 h | IC50 | 25.5 µM |
| O=c1[nH]c2ccccc2n1C1CCN(CCCC(c2ccc(F)cc2)c2ccc(F)cc2)CC1 | Severe acute respiratory syndrome coronavirus 2 | viral replication, inhibitor | Caco-2 | replicon | IC50 | 2.14 µM |
